From ChEMBL document CHEMBL4049443, “Discovery of 2-[[2-Ethyl-6-[4-[2-(3-hydroxyazetidin-1-yl)-2-oxoethyl]piperazin-1-yl]-8-methylimidazo[1,2-a]pyridin-3-yl]methylamino]-4-(4-fluorophenyl)thiazole-5-carbonitrile (GLPG1690), a First-in-Class Autotaxin Inhibitor Undergoing Clinical Evaluation for the Treatment of Idiopathic Pulmonary …” (J Med Chem, 2017)
The source made the active and inactive calls. No cut-off for these calls is given here.

Key:
Autotaxin [1] = target: Autotaxin (Homo sapiens, UniProt Q13822); assay: Inhibition of human ATX using LPC (16:0) as substrate after 30 mins by horseradish peroxidase/choline oxidase coupled enzyme based spectrophotometric analysis
Cytochrome P450 3A4 = Cytochrome P450 3A4 (Homo sapiens, UniProt P08684); assay: Time-dependent inhibition of human liver microsomes CYP3A4; format: ADME
Cytochrome P450 3A4, sequence (P08684 whole entry): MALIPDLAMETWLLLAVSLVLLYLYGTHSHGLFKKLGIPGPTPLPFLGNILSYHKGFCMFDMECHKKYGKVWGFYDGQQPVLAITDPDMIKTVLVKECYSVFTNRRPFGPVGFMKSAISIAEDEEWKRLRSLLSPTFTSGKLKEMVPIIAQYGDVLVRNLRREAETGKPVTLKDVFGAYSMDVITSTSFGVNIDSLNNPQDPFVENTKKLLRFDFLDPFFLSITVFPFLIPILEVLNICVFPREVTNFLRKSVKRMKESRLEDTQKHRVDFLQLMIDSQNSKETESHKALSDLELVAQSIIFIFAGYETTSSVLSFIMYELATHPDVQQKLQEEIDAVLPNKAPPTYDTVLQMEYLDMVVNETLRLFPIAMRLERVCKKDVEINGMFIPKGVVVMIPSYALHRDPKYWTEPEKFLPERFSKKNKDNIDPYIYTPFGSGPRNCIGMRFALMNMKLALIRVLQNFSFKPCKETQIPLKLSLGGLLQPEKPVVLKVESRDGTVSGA

[2] = target: Voltage-gated inwardly rectifying potassium channel KCNH2 (Homo sapiens, UniProt Q12809); assay: Inhibition of human ERG by automated patch clamp assay
Voltage-gated inwardly rectifying potassium channel KCNH2, sequence (Q12809 whole entry): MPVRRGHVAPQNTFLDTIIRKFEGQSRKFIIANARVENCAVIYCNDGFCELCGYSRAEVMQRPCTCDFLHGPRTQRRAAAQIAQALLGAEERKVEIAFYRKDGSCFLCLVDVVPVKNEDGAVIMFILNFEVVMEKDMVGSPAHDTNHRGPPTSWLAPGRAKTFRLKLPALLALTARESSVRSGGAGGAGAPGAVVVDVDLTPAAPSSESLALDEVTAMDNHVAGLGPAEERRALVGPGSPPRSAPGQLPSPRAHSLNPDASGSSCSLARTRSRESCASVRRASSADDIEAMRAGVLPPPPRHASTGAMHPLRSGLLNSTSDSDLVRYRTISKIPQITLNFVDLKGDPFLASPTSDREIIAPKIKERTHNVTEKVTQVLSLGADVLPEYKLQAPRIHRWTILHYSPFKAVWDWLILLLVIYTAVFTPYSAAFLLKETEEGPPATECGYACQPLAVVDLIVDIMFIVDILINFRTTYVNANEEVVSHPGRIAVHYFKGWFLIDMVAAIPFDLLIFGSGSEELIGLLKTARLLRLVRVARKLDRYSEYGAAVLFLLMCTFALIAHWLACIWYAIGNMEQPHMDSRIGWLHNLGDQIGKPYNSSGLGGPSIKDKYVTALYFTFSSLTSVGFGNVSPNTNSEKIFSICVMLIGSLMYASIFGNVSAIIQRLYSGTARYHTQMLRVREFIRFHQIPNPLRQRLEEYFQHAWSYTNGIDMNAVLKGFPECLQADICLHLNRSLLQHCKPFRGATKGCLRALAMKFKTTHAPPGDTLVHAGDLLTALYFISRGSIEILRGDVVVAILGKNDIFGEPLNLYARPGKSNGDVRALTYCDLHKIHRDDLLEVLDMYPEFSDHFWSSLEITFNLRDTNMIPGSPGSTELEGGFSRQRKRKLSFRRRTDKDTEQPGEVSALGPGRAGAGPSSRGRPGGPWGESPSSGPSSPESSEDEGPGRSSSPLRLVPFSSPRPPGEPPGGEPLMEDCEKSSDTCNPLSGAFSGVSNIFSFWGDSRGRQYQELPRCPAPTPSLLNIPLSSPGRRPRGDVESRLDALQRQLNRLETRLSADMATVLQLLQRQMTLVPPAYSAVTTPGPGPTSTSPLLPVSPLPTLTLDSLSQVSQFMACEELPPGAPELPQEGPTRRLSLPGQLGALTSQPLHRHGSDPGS

[3] = Oral bioavailability in mouse at 5 mg/kg; format: ADME, organism-based; details: in vivo
[4] = Plasma clearance in mouse at 1 mg/kg, iv; format: ADME, organism-based
Autotaxin [5] = target: Autotaxin (Rattus norvegicus, UniProt Q64610); assay: Inhibition of ATX in rat plasma assessed as reduction in LPA 18:2 production after 2 hrs by LC-MS/MS analysis
[6] = Oral bioavailability in rat at 5 mg/kg; format: ADME, organism-based; details: in vivo
[7] = Plasma clearance in rat at 1 mg/kg, iv; format: ADME, organism-based
Mus musculus [8] = assay: Anti-fibrotic activity in BML-induced pulmonary fibrosis C57BL/6 mouse model assessed as reduction in fibrotic thickening of aveolar/bronchial walls at 50 mg/kg, po administered bid with 7.5 hrs interval between 2 doses for 21 days relative to control; format: functional, organism-based
Procedure, shortened: (§1)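 Male C57Bl/6 mice, 11 weeks at delivery, anesthetized and given intranasal bleomycin 30 μg/50 μL; PBS controls. Oral dosing twice daily, 7.5 h apart, 10 mL/kg, from challenge day for 21 days: test agent in PEG 200/0.5% MC, pirfenidone in 0.5% CMC, vehicle controls; 14−24 mice per group. Lungs stained by Mallory method, scored 1–5 (Matsuse-modified Ashcroft) as mean of 10 low-power fields; group median, Mann−Whitney.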

Mus musculus [9] = assay: Anti-fibrotic activity in BML-induced pulmonary fibrosis C57BL/6 mouse model assessed as reduction in fibrosis with damage of pulmonary structure at 50 mg/kg, po administered bid with 7.5 hrs interval between 2 doses for 21 days relative to control; format: functional, organism-based; procedure, shortened: as §1
Mus musculus [10] = assay: Anti-fibrotic activity in BML-induced pulmonary fibrosis C57BL/6 mouse model assessed as reduction in fibrous area with severe distortion of lung structure at 50 mg/kg, po administered bid with 7.5 hrs interval between 2 doses for 21 days relative to control; format: functional, organism-based; procedure, shortened: as §1
[11] = Chemical stability of the compound in DMSO by 1H NMR analysis; format: physicochemical
[12] = Chemical stability of the compound in DMSO by LC-MS analysis; format: physicochemical

In the case of CCc1nc2ccc(N3CCN(CC(=O)N4CC(O)C4)CC3)cn2c1N(C)c1nc(-c2ccc(F)cc2)cs1, the IC50 (Autotaxin [1]) is reported as 274 nM and the TDI (Cytochrome P450 3A4) is reported as “Active”.
In the case of CCc1nc2ccc(C3CCN(CC(=O)N4CC(O)C4)CC3)cn2c1N(C)c1nc(-c2ccc(F)cc2)c(C#N)s1, the IC50 (Autotaxin [1]) is reported as 27 nM, the IC50 [2] is reported as 2900 nM and the bioavailability [3] is reported as 12%. For the same molecule, the TDI (Cytochrome P450 3A4) was “Active”, the clearance [4] was 20 mL/min/kg and the IC50 (Autotaxin [5]) was 22 nM. For the same molecule, the bioavailability [6] was 15% and the clearance [7] was 51.7 mL/min/kg.
In the case of Cc1ccc(=O)n(-c2ccccc2)c1, the Activity (Mus musculus [8]) is reported as “Active”, the Activity (Mus musculus [9]) is reported as “Active” and the Activity (Mus musculus [10]) is reported as “Active”.
With CCc1nc2ccc(C3CCN(CC(=O)N4CC(O)C4)CC3)nn2c1N(C)c1nc(-c2ccc(F)cc2C#N)ns1 the IC50 (Autotaxin [1]) was 297 nM and the TDI (Cytochrome P450 3A4) was “Active”.
For CCc1nc2ccc(C3CCN(CC(=O)N4CC(O)C4)CC3)nn2c1N(C)c1ccc(C#N)c(-c2ccc(F)cc2)n1, the IC50 (Autotaxin [1]) was 192 nM and the TDI (Cytochrome P450 3A4) was “Active”.
In the case of CCc1nc2cnc(N3CCN(CC(=O)N4CC(O)C4)CC3)cn2c1N(C)c1nc(-c2ccc(F)cc2)c(C#N)s1, the Stability [11] is reported as “Unstable”, the IC50 (Autotaxin [1]) is reported as 102 nM and the TDI (Cytochrome P450 3A4) is reported as “Not Active”. For the same molecule, the Stability [12] was “Unstable”.
